Reference: ChEMBL document CHEMBL4428100, “Versatile Picklocks To Access All Opioid Receptors: Tuning the Selectivity and Functional Profile of the Cyclotetrapeptide c[Phe-d-Pro-Phe-Trp] (CJ-15,208)” (J Med Chem, 2016)
Calls of active or inactive are those of the source. The rule behind the calls is not given here. Non-standard residues stand in square brackets, D forms with d. Residues, ends and D or L forms follow the SMILES beside them.

Key:
[1] = target: T1, Delta-type opioid receptor (Homo sapiens, UniProt P41143); assay: Displacement of [3H]diprenorphine from human DOR expressed in HEK293 cell membranes incubated for 90 mins by liquid scintillation counting
[2] = target: T2, Kappa-type opioid receptor (Homo sapiens, UniProt P41145); assay: Displacement of [3H]U69,593 from human KOR expressed in HEK293 cell membranes incubated for 90 mins by liquid scintillation counting
Outline: (§1)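 Compound (10^-12 to 10^-4 M) incubated 90 min at 25°C in 100 mM Tris-HCl with 0.3% BSA. Cold ligands define nonspecific binding. Filters presoaked in 0.3% polyethylenimine; liquid scintillation counting. Ki from IC50 by Cheng-Prusoff; triplicate.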

Mu-type opioid receptor [3] = target: T3, Mu-type opioid receptor (Homo sapiens, UniProt P35372); assay: Displacement of [3H]DAMGO from human MOR expressed in HEK293 cell membranes incubated for 90 mins by liquid scintillation counting; outline: as §1
Mus musculus [4] = assay: Effect on spontaneous locomotor activity in mouse model of visceral pain at 0.5 to 10 mg/kg, ip dosed 5 mins before AcOH challenge measured within 6 hrs; format: ADME, organism-based; details: in vivo
Mus musculus [5] = assay: Antinociceptive activity in mouse model of visceral pain assessed as reduction in AcOH-induced stretching or writhing responses dosed intraperitoneally 5 mins before AcOH challenge; format: functional
Outline: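 Mice given 0.6% w/v AcOH in water ip (0.1 ml/10 g). Compound (0.5-10 mg/kg) or vehicle given ip 5 min earlier. Stretching/writhing counted for 10 min after AcOH. 6-8 mice per group, mean ± SEM; ED50 derived from the dose-response; Dunnett test after ANOVA.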

[6] = target: T2, Kappa-type opioid receptor; assay: Antagonist activity at human KOR expressed in HEK293 cells assessed as reduction of U50,488-induced inhibition of forskolin-induced cAMP accumulation by EIA method; format: functional, cell-based
[7] = Stability in mouse serum after 3 hrs by RP-HPLC and ESI-MS analysis; format: ADME, cell-free
Outline: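 Compound incubated in mouse serum for 3 h to assess enzymatic stability.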

Mus musculus [8] = assay: Antinociceptive activity in mouse model of visceral pain assessed as reduction in AcOH-induced stretching or writhing responses at 10 mg/kg, ip 5 mins before AcOH challenge and co-administered with 10 mg/kg, ip KOR antagonist norBNI 10 mins before compound dosing; format: functional, organism-based
Mus musculus [9] = assay: Effect on circling behavior in mouse model of visceral pain at 0.5 to 10 mg/kg, ip dosed 5 mins before AcOH challenge measured within 6 hrs; format: ADME, organism-based; details: in vivo
Mus musculus [10] = assay: Effect on grooming behavior in mouse model of visceral pain at 0.5 to 10 mg/kg, ip dosed 5 mins before AcOH challenge measured within 6 hrs; format: ADME, organism-based; details: in vivo
[11] = target: T1, Delta-type opioid receptor; assay: Antagonist activity at human DOR expressed in HEK293 cells assessed as reduction of DPDPE-induced inhibition of forskolin-induced cAMP accumulation by EIA method; format: functional, cell-based
Outline: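 HEK-293 cells stably expressing hDOR, in serum-free medium with 0.5 mM IBMX, exposed 15 min at 37°C to 10 μM forskolin plus 10 μM DPDPE, with or without compound (0.001 nM-100 μM). cAMP by EIA kit. Triplicate determinations; IC50 as mean ± SE of 5-6 independent experiments.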

Mu-type opioid receptor [12] = target: T3, Mu-type opioid receptor; format: functional, cell-based, HEK293
Mus musculus [13] = assay: Antinociceptive activity in mouse model of visceral pain assessed as reduction in AcOH-induced stretching or writhing responses at 10 mg/kg, ip 5 mins before AcOH challenge and co-administered with 10 mg/kg, ip DOR antagonist NTD 30 mins before compound dosing; format: functional, organism-based
Mu-type opioid receptor [14] = target: T3, Mu-type opioid receptor; assay: Antagonist activity at human MOR expressed in HEK293 cells assessed as reduction of DAMGO-induced inhibition of forskolin-induced cAMP accumulation by EIA method; format: functional, cell-based
[15] = Toxicity in mouse model of visceral pain assessed as induction of straub tail at 0.5 to 10 mg/kg, ip dosed 5 mins before AcOH challenge measured within 6 hrs; format: organism-based; details: in vivo
Mus musculus [16] = assay: Antinociceptive activity in mouse model of visceral pain assessed as reduction in AcOH-induced stretching or writhing responses at 10 mg/kg, ip 5 mins before AcOH challenge and co-administered with 30 mg/kg, ip opioid antagonist NLX 15 mins before compound dosing; format: functional, organism-based
[17] = target: T2, Kappa-type opioid receptor; assay: Binding affinity to KOR (unknown origin)
Outline: (§2)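 Displacement binding on membranes from HEK-293 cells stably expressing cloned human receptors; radioligand [³H]diprenorphine for DOR, [³H]U69,593 for KOR. Compounds tested at 10⁻¹²–10⁻⁴ M, incubated 90 min at 25°C in 100 mM Tris-HCl with 0.3% BSA. Nonspecific binding defined with cold ligand. Filter-bound radioactivity counted by liquid scintillation. Ki from IC50 via Cheng-Prusoff. Run in triplicate.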

Mu-type opioid receptor [18] = target: T3, Mu-type opioid receptor; assay: Displacement of [3H]DAMGO from human MOR expressed in HEK293 cell membranes at […] incubated for 90 mins by liquid scintillation counting
[19] = target: T1, Delta-type opioid receptor; assay: Binding affinity to DOR (unknown origin); outline: as §2
[20] = Antagonist activity against KOR in rabbit vas deferens smooth muscles assessed as inhibition of asimadoline-induced response; details: Oryctolagus cuniculus
Mu-type opioid receptor [21] = target: T3, Mu-type opioid receptor; assay: Binding affinity to MOR (unknown origin)
Outline: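 Test compounds were run at 10⁻¹²-10⁻⁴ M, incubated 90 min at 25°C in 100 mM Tris-HCl with 0.3% BSA. Nonspecific binding was defined with cold ligand. Filter-trapped radioactivity was counted by liquid scintillation, with filters presoaked in 0.3% polyethylenimine. Assays were run in triplicate. Ki was derived from IC50 by Cheng-Prusoff.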

Mu-type opioid receptor [22] = target: T3, Mu-type opioid receptor; assay: Agonist activity at human MOR expressed in HEK293 cells assessed as inhibition of forskolin-induced cAMP accumulation at 10^-12 to 10^-4 M by EIA method; format: functional, cell-based
Outline: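 Whole HEK-293 cells stably expressing hMOR, in serum-free medium with 0.5 mM IBMX, exposed 15 min at 37°C to 10 μM forskolin with or without compound (0.001 nM-100 μM). cAMP measured by EIA kit. Triplicate determinations; IC50 and Emax (% vehicle) as mean ± SE of 5-6 independent experiments.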

T2 sequence (P41145 whole entry): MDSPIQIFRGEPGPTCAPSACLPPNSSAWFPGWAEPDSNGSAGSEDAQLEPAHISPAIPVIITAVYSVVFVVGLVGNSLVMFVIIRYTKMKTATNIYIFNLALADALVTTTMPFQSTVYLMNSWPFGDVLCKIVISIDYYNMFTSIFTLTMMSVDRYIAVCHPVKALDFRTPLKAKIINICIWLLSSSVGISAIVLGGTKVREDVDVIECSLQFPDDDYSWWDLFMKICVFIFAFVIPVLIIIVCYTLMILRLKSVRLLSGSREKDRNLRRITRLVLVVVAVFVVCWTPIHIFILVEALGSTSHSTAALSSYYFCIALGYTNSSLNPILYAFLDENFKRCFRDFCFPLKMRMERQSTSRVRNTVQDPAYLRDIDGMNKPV
T3 sequence (P35372 whole entry): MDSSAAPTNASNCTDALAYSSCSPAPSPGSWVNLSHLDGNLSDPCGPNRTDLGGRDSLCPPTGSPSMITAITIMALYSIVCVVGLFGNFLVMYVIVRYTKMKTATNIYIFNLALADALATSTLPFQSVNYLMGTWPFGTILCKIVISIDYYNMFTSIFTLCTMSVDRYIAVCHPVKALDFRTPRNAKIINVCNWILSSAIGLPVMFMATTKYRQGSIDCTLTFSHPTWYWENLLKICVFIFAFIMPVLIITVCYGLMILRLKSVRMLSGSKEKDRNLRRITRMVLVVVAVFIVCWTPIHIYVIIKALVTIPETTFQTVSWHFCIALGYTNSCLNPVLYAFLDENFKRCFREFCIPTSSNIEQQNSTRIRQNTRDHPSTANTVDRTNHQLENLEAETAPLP
T1 sequence (P41143 whole entry): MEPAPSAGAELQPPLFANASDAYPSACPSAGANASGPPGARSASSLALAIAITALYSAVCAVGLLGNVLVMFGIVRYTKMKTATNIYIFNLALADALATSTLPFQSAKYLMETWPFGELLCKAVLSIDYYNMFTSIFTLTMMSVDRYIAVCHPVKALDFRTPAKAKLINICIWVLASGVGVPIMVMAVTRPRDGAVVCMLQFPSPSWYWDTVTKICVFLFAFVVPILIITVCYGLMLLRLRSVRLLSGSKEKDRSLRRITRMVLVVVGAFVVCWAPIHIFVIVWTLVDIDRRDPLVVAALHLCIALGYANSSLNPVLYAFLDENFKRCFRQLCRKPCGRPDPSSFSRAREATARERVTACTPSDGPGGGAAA

C[C@@H]1NC(=O)[C@H](Cc2c[nH]c3ccccc23)NC(=O)[C@@H](Cc2ccccc2)NC(=O)[C@H]2CCCN2C1=O
Ki [1]: > 100 µM | Ki [2]: > 100 µM | Ki (Mu-type opioid receptor [3]): > 100 µM

Cn1cc(C[C@H]2NC(=O)[C@H](Cc3ccccc3)NC(=O)[C@H]3CCCN3C(=O)[C@H](Cc3ccccc3)NC2=O)c2ccccc21
Ki [1]: > 100 µM | Ki [2]: > 100 µM | Ki (Mu-type opioid receptor [3]): > 100 µM

O=C1NCCC(=O)N2CCC[C@@H]2C(=O)N[C@@H](Cc2ccccc2)C(=O)N[C@H]1Cc1c[nH]c2ccccc12
Ki [1]: > 100 µM | Activity (Mus musculus [4]): Non-Toxic | inhibition (Mus musculus [5]): Dose-dependent effect | ED50 (Mus musculus [5]; ip): 0.64 mg/kg | inhibition [6]: inactive | Stability [7]: Stable | Activity (Mus musculus [8]): Active | Activity (Mus musculus [9]): Non-Toxic | Ki [2]: > 100 µM | Activity (Mus musculus [10]): Non-Toxic | inhibition [11]: inactive | IC50 (Mu-type opioid receptor [12]): 0.0061 µM | Activity (Mus musculus [13]): Active | Ki (Mu-type opioid receptor [3]): 0.0041 µM | inhibition (Mu-type opioid receptor [14]): inactive | Activity [15]: Non-Toxic | Activity (Mus musculus [16]): inactive

O=C1CNC(=O)[C@H](Cc2ccccc2)NC(=O)[C@@H](Cc2c[nH]c3ccccc23)NC(=O)[C@H]2CCCN2C(=O)[C@H](Cc2ccc(O)cc2)N1 (cyclo(FGY[dP][dW]))
Activity [17]: 1 ×10⁻⁸ M

Cn1cc(C[C@@H]2NC(=O)[C@H](Cc3ccccc3)NC(=O)[C@H]3CCCN3C(=O)[C@H](Cc3ccccc3)NC2=O)c2ccccc21
Ki [1]: > 100 µM | inhibition (Mu-type opioid receptor [18]): < 50% | Ki [2]: > 100 µM

O=C1N[C@@H](Cc2ccccc2)C(=O)N2CCC[C@@H]2C(=O)N[C@@H](Cc2ccccc2)C(=O)N[C@H]1Cc1c[nH]c2ccccc12 (cyclo(FWF[dP]))
Ki [1]: > 100 µM | IC50 [19]: 2.6 µM | EC50 [20]: 1.3 µM | IC50 (Mu-type opioid receptor [21]): 0.26 µM | Ki [2]: 0.032 µM | Ki (Mu-type opioid receptor [3]): 0.127 µM | IC50 [17]: 0.047 µM

C[C@H]1NC(=O)[C@H](Cc2c[nH]c3ccccc23)NC(=O)[C@H](Cc2ccccc2)NC(=O)[C@H]2CCCN2C1=O
Ki [1]: > 100 µM | Ki [2]: > 100 µM | Ki (Mu-type opioid receptor [3]): > 100 µM

O=C1NCCCC(=O)N2CCC[C@@H]2C(=O)N[C@@H](Cc2ccccc2)C(=O)N[C@H]1Cc1c[nH]c2ccccc12
Ki [1]: 0.00308 µM | inhibition (Mu-type opioid receptor [18]): < 50% | inhibition [6]: inactive | Ki [2]: > 100 µM | Activity (Mu-type opioid receptor [22]): inactive | inhibition [11]: Dose-dependent effect | IC50 (Mu-type opioid receptor [12]): 0.183 µM | inhibition (Mu-type opioid receptor [14]): inactive
